The source of these data is ChEMBL document CHEMBL4049421, “Design, Synthesis, and Pharmacological Characterization of N-(4-(2 (6,7-Dimethoxy-3,4-dihydroisoquinolin-2(1H)yl)ethyl)phenyl)quinazolin-4-amine Derivatives: Novel Inhibitors Reversing P-Glycoprotein-Mediated Multidrug Resistance” (J Med Chem, 2017).

A short description of data set [1]: Cytotoxicity against human K562 cells assessed as cell viability at 1.0 uM after 48 hrs by MTT assay (reference value: >99%). The note with it: read-out: Activity. In kind it is cell-based. A general note: Formazan colour is commonly taken as a measure of viable cells.
A short description of data set [2]: Cytotoxicity against human K562/A02 cells assessed as cell viability at 1.0 uM after 48 hrs by MTT assay (reference value: >99%). In kind it is cell-based. The note with it: read-out: Activity.
The species named for data set [3] is Homo sapiens. The experiment in a line: Inhibition of P-gp in human K562/A02 cells assessed as potentiation of doxorubicin-induced cytotoxicity by measuring fold reduction in doxorubicin IC50 at 1.0 uM after 48 hrs by MTT assay relative to doxorubicin alone. It counts as cell-based. Summed up: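 K562/A02 cells (1×10^4 cells per well) were exposed to a DOX concentration series, alone or with modulator at 1.0 μM, for 48 h. Viability was read by MTT at 490 nm. Reversal fold = DOX IC50 without inhibitor / DOX IC50 with inhibitor, mean ± SD of three tests.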

A further data set has as its system K562. The experiment in a line: Cytotoxicity against human K562 cells assessed as suppression of cell viability after 48 hrs by MTT assay. In kind it is cell-based. To be noted: K562, 48 h. Summed up: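 MTT assay on HUVEC, K562 or K562/A02 cells seeded at 1×10^4 cells per well, using serial compound concentrations. Formazan was dissolved in DMSO and read at 490 nm. IC50 was obtained from log dose–response curves, mean ± SD of three independent tests.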

The nature of data set [4]: Selective index, ratio of IC50 for human K562 cells to EC50 for inhibition of P-gp in human K562/A02 cells assessed as potentiation of doxorubicin-induced cytotoxicity. Summed up: (§1)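 Reversal EC50 is the modulator concentration that halves the DOX IC50 in K562/A02 cells, from % DOX IC50 plotted against log modulator concentration. The index divides the MTT IC50 in K562, K562/A02 or HUVEC cells by this EC50.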

Data set [5] can be described thus: Selective index, ratio of IC50 for human K562/A02 cells to EC50 for inhibition of P-gp in human K562/A02 cells assessed as potentiation of doxorubicin-induced cytotoxicity. Summed up:
as §1

A short description of data set [6]: Selectivity index, ratio of IC50 for HUVEC to EC50 for inhibition of P-gp in human K562/A02 cells assessed as potentiation of doxorubicin-induced cytotoxicity. In short, it runs like this: as §1
The species entered for data set [7] is Homo sapiens. Briefly: Inhibition of P-gp in human K562/A02 cells assessed as potentiation of paclitaxel-induced cytotoxicity at 1.0 uM after 48 hrs by MTT assay. It counts as cell-based. In short, it runs like this: (§2)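 K562/A02 cells were exposed for 48 h to DNR, PTX, VLB or CTX at 0, 0.313–20 μM, with or without modulator at 1.0 μM. Viability was measured by MTT at 490 nm, mean ± SD of three independent tests.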

The subject of the next data set is K562/A02. Briefly: Potentiation of cyclophosphamide-induced cytotoxicity against human K562/A02 cells at 1.0 uM after 48 hrs by MTT assay. In kind it is functional, cell-based. Summed up:
as §2

Data set [8] is filed under the species Homo sapiens. Briefly: Inhibition of P-gp in human K562/A02 cells assessed as accumulation of doxorubicin at 0.1 uM to 5.0 uM after 150 mins by fluorescence spectrophotometric analysis. In kind it is cell-based. Summed up:
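K562/A02 cells (4×10^5) were incubated 150 min at 37 °C with 20.0 μM DOX plus modulator at various concentrations, with 0.1% DMSO as negative control. Cells were washed with cold PBS and lysed in HCl/Triton X-100/isopropanol. DOX fluorescence was read at ex 460 / em 587 nm. Mean ± SD, n = 3.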

The species entered for data set [9] is Homo sapiens. Briefly: Inhibition of ATPase activity in human P-gp membrane fraction at 0.5 uM in presence of ATP after 1 hr by luciferase […]. It counts as cell membranes. In short, it runs like this:
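Human P-gp membrane fraction (~25 μg) was incubated with compound at 0.5, 5.0 or 50.0 μM in 0.5% DMSO, with a 100 μM sodium vanadate reference. Reaction was started with 5.0 mM MgATP, 1 h at 37 °C. Remaining ATP was read by luciferase luminescence after 20 min at room temperature, relative to vanadate. n = 3.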
A general note: Reporter assays use an easily measured gene product as a stand-in for the process of interest.

The test system of data set [10] is Rattus norvegicus. Briefly: AUC(0 to 24 hrs) in Sprague-Dawley rat plasma at 10 mg/kg, po measured after 24 hrs by LC-MS/MS analysis. In kind it is ADME, organism-based. Details: dose 10 mg/kg, time < 24 hr, route oral. The note with it: in vivo. In short, it runs like this: (§3)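 Male Sprague-Dawley rats, n = 3 per group, given drug in Tween-80/ethanol/saline (5:10:85, v/v) at 10 mg/kg p.o. or 5 mg/kg i.v. Retro-orbital blood was taken at 5 min to 24 h, and plasma separated at 900g. Samples were spiked with internal standard, methanol-precipitated and quantified by LC-MS/MS. F = (AUCpo/AUCiv)×(dose iv/dose po)×100%.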

For data set [11], the system named is Rattus norvegicus. Briefly: AUC(0 to 24 hrs) in Sprague-Dawley rat plasma at 5 mg/kg, iv measured after 24 hrs by LC-MS/MS analysis. In kind it is ADME, organism-based. Details: dose 5 mg/kg, time < 24 hr, route intravenous. To be noted: in vivo. In short, it runs like this: as §3
Data set [12] concerns Rattus norvegicus. The experiment in a line: AUC(0 to infinity) in Sprague-Dawley rat plasma at 10 mg/kg, po measured after 24 hrs by LC-MS/MS analysis. In kind it is ADME, organism-based. On the set-up: dose 10 mg/kg, route oral, time infinity. To be noted: in vivo. Summed up:
as §3

Data set [13] is described as follows: Elimination half life in Sprague-Dawley rat plasma at 10 mg/kg, po by LC-MS/MS analysis. The note with it: read-out: beta t1/2 (converted). It counts as ADME, organism-based. Summed up: as §3
Data set [14] can be described thus: Elimination half life in Sprague-Dawley rat plasma at 5 mg/kg, iv by LC-MS/MS analysis. The note with it: read-out: beta t1/2 (converted). In kind it is ADME, organism-based. In short, it runs like this: as §3
Data set [15] is described as follows: Cmax in Sprague-Dawley rat at 10 mg/kg, po measured after 24 hrs by LC-MS/MS analysis. In kind it is ADME, organism-based. On the set-up: dose 10 mg/kg, route oral. The note with it: in vivo. In short, it runs like this: as §3
Data set [16] can be described thus: Cmax in Sprague-Dawley rat at 5 mg/kg, iv measured after 24 hrs by LC-MS/MS analysis. It counts as ADME, organism-based. Details: dose 5 mg/kg, route intravenous. The note with it: in vivo. In short, it runs like this:
as §3

Data set [17] is described as follows: Plasma clearance in Sprague-Dawley rat at 10 mg/kg, po measured after 24 hrs by LC-MS/MS analysis. In kind it is ADME, organism-based. Summed up: as §3
Data set [18] can be described thus: Plasma clearance in Sprague-Dawley rat at 5 mg/kg, iv measured after 24 hrs by LC-MS/MS analysis. In kind it is ADME, organism-based. Summed up: as §3
The species named for data set [19] is Homo sapiens. The experiment in a line: Inhibition of P-gp in human K562/A02 cells assessed as potentiation of doxorubicin-induced cytotoxicity at 1.0 uM preincubated for 24 hrs followed by doxorubicin addition measured after 48 hrs by MTT assay. In kind it is cell-based. Summed up:
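K562/A02 cells (1×10^4 cells per well) were preincubated 24 h with modulator (1.0 μM or 5.0 μM) or PBS. Cells were washed 0 or 3 times with medium and held for 0, 6, 12 or 24 h. A DOX concentration series was then added for 48 h, and viability was read by MTT. Triplicate determinations.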

Data set [20] relates to Rattus norvegicus. Briefly: Effect on MRT of doxorubicin in Sprague-Dawley rat at 5 mg/kg, iv co-administered with doxorubicin measured after 8 hrs by LC-MS/MS analysis. To be noted: in vivo. It counts as ADME, organism-based. In short, it runs like this: (§4)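 Male SD rats received DOX 10 mg/kg i.v. alone or with modulator 5 mg/kg i.v. Orbital blood was taken at 5 min to 8 h. Plasma DOX was measured by LC-MS/MS with DNR (0.5 μg/mL) as internal standard. Mean ± SD, n = 3.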

The subject of data set [21] is Rattus norvegicus. The experiment in a line: Effect on half life of doxorubicin in Sprague-Dawley rat at 5 mg/kg, iv co-administered with doxorubicin measured after 8 hrs by LC-MS/MS analysis. In kind it is ADME, organism-based. To be noted: in vivo. Summed up: as §4

Active and inactive are the calls of the source. No cut-off for these calls is given here. Where only a bound is given, the exact number is not on record here.

Broadly, the IC50 is the concentration that gives 50% inhibition. The term AUC denotes the area under the concentration-time curve, a measure of exposure. A higher AUC goes with high exposure. In general, Cmax refers to the peak of the concentration-time curve. Usually CL/F stands for the apparent clearance, not corrected for the fraction that reaches the circulation. In general, clearance refers to the rate of elimination divided by the concentration. High values mean a high capacity for elimination, low ones a low capacity for elimination. `COc1cc2c(cc1OC)CN(CCc1ccc(Nc3nc(-c4ccncc4)nc4ccccc34)cc1)CC2`: the viability at 48 h, 1 µM in data set [1] was 96.5%; in data set [2] it was over 99%. For the same compound, in the data set listed under Homo sapiens [3], the fold change (FC) was found to be 30.9. Besides, the IC50 in the data set on K562 was 4 µM. In addition, the entries for the “Ratio IC50/EC50” value in data set [4], in data set [5] and in data set [6] were 75.6, 241.6 and 1270, respectively. In addition, the inhibition result in the data set listed under Homo sapiens [7], in the data set filed under Homo sapiens [8], in the data set listed under Homo sapiens [9] and in the data set filed under Homo sapiens [19] was “Active” each time. In addition, in the data set with K562/A02, the outcome was inactive. Further, the AUC in the data set on Rattus norvegicus [10] was 3130 ng·h/mL; in the data set on Rattus norvegicus [11] it was 1660 ng·h/mL; in the data set on Rattus norvegicus [12], 3340 ng·h/mL. The half-life in [13] is 6.2 h; in [14], 5.9 h. Also, the Cmax in data set [15] came to 761 ng/mL; in data set [16] it was 570 ng/mL. In data set [17], this compound yielded a CL/F of 49.9 mL/min/kg. Moreover, the clearance in data set [18] was found to be 47.8 mL/min/kg. Besides, the Activity entry with Rattus norvegicus [20] and in the data set with Rattus norvegicus [21] was “Non-Toxic” each time.
